Source: ChEMBL document CHEMBL1275244, “Antimicrobial resistance among respiratory pathogens in Spain: latest data and changes over 11 years (1996-1997 to 2006-2007)” (2010)
≈ marks a conversion by molar mass, not a printed value.

Tests used:
Type in all cases: functional
[1] = tested on: Streptococcus pyogenes; test: Antimicrobial activity against Streptococcus pyogenes clinical isolates assessed as susceptible isolates by broth dilution method
How it was run: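 S. pyogenes clinical isolates held at −70°C in duplicate and recovered by hot-loop touching. MICs by the CLSI broth microdilution method in force in the study year, interpreted per CLSI M100-S19.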

[2] = tested on: Streptococcus pneumoniae; test: Antimicrobial activity against Streptococcus pneumoniae clinical isolates assessed as susceptible isolates by PK/PD technique
[3] = tested on: Streptococcus pneumoniae; test: Antimicrobial activity against Streptococcus pneumoniae clinical isolates by broth dilution method
[4] = tested on: Haemophilus influenzae; test: Antimicrobial activity against Haemophilus influenzae clinical isolates assessed as resistant isolates by broth dilution method
[5] = tested on: Haemophilus influenzae; test: Antimicrobial activity against Haemophilus influenzae clinical isolates assessed as susceptible isolates by PK/PD technique
[6] = tested on: Haemophilus influenzae; test: Antimicrobial activity against Haemophilus influenzae clinical isolates assessed as susceptible isolates by broth dilution method
[7] = tested on: Haemophilus influenzae; test: Antimicrobial activity against Haemophilus influenzae clinical isolates by broth dilution method
[8] = tested on: Streptococcus pyogenes; test: Antimicrobial activity against Streptococcus pyogenes clinical isolates by broth dilution method
[9] = tested on: Streptococcus pyogenes; test: Antimicrobial activity against Streptococcus pyogenes clinical isolates assessed as resistant isolates by broth dilution method
How it was run: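 S. pyogenes clinical isolates were held at −70°C in duplicate and revived by the hot-loop touching method. MICs were obtained by the CLSI broth microdilution procedure active in the year of study. Resistance was interpreted according to CLSI M100-S19.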

[10] = tested on: Haemophilus influenzae; test: Antimicrobial activity against Haemophilus influenzae clinical isolates by based on po dosed PK/PD technique
[11] = tested on: Streptococcus pneumoniae; test: Antimicrobial activity against Streptococcus pneumoniae clinical isolates assessed as resistant isolates by based on parenterally dosed broth dilution method in presence of beta-lactamase inhibitor clavulanic acid
How it was run: (§1)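 S. pneumoniae clinical isolates were kept frozen at −70°C in duplicate and recovered by hot-loop touching to avoid repeated freeze-thaw. MICs were measured by CLSI broth microdilution as in force in the study year, with S. pneumoniae ATCC 49619 as control strain. Susceptibility categories were interpreted using CLSI M100-S19 breakpoints.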

[12] = tested on: Streptococcus pneumoniae; test: Antimicrobial activity against Streptococcus pneumoniae clinical isolates assessed as susceptible isolates by based on parenterally dosed broth dilution method
How it was run: (§2)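 Isolates kept frozen at −70°C in duplicate and revived by hot-loop touching. MICs by the CLSI broth microdilution method active in the year of study, with S. pneumoniae ATCC 49619 as control. Categories assigned with CLSI M100-S19 breakpoints.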

[13] = tested on: Streptococcus pneumoniae; test: Antimicrobial activity against Streptococcus pneumoniae clinical isolates assessed as susceptible isolates by based on po dosed broth dilution method; how it was run: as §2
[14] = tested on: Streptococcus pneumoniae; test: Antimicrobial activity against Streptococcus pneumoniae clinical isolates by based on parenterally dosed broth dilution method; how it was run: as §2
[15] = tested on: Haemophilus influenzae; test: Antimicrobial activity against Haemophilus influenzae clinical isolates assessed as susceptible isolates by based on po dosed broth dilution method
How it was run: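 Clinical isolates stored in duplicate at −70°C and recovered by the hot-loop touching method. MICs by the CLSI broth microdilution method current in the study year, in Haemophilus test medium (HTM). Growth support of HTM checked with H. influenzae ATCC 10211. Controls were H. influenzae ATCC 49247 and ATCC 49766 and E. coli ATCC 35218. Susceptibility interpreted per CLSI M100-S19.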

[16] = tested on: Streptococcus pneumoniae; test: Antimicrobial activity against Streptococcus pneumoniae clinical isolates assessed as resistant isolates by based on po dosed broth dilution method; how it was run: as §1
[17] = tested on: Streptococcus pneumoniae; test: Antimicrobial activity against Streptococcus pneumoniae clinical isolates assessed as susceptible isolates by based on parenterally dosed PK/PD technique
[18] = tested on: Haemophilus influenzae; test: Antimicrobial activity against Haemophilus influenzae clinical isolates by based on po dosed broth dilution method
How it was run: (§3)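 H. influenzae clinical isolates were stored at −70°C in duplicate and recovered by the hot-loop touching method without repeated thawing. MICs were determined by CLSI broth microdilution in Haemophilus test medium, following the method current in the study year. Each medium batch was checked for growth support with H. influenzae ATCC 10211. Controls were H. influenzae ATCC 49247 and ATCC 49766 and E. coli ATCC 35218. Categories were assigned per CLSI M100-S19.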

[19] = tested on: Streptococcus pneumoniae; test: Antimicrobial activity against Streptococcus pneumoniae clinical isolates by based on po dosed broth dilution method; how it was run: as §2
[20] = tested on: Haemophilus influenzae; test: Antimicrobial activity against Haemophilus influenzae clinical isolates assessed as resistant isolates by based on po dosed broth dilution method; how it was run: as §3
[21] = tested on: Streptococcus pneumoniae; test: Antimicrobial activity against Streptococcus pneumoniae clinical isolates assessed as susceptible isolates by po dosed PK/PD technique
[22] = tested on: Streptococcus pneumoniae; test: Antimicrobial activity against Streptococcus pneumoniae clinical isolates assessed as susceptible isolates by broth dilution method; how it was run: as §2
[23] = tested on: Streptococcus pneumoniae; test: Antimicrobial activity against Streptococcus pneumoniae clinical isolates assessed as resistant isolates by broth dilution method

Structure (SMILES)	Activity [1] [%]	Activity [2] [%]	MIC50 [3] [µg/mL]	MIC90 [3] [µg/mL]	Activity [4] [%]	Activity [5] [%]	Activity [6] [%]	MIC50 [7] [µg/mL]	MIC90 [7] [µg/mL]	MIC50 [8] [µg/mL]	MIC90 [8] [µg/mL]	Activity [9] [%]	Activity [11] [%]	Activity [12] [%]	Activity [13] [%]	MIC50 [14] [µg/mL]	MIC90 [14] [µg/mL]	Activity [16] [%]	MIC50 [19] [µg/mL]	MIC90 [19] [µg/mL]	further results
CC1(C)S[C@@H]2[C@H](NC(=O)[C@H](N)c3ccccc3)C(=O)N2[C@H]1C(=O)O [AMPICILLIN]	100	93.4	≤ 0.015	2 (≈ 5.72 µM)	13.3	86.7	83.9	0.12 (≈ 0.343 µM)	4 (≈ 11.4 µM)	≤ 0.015	≤ 0.015	0	–	–	–	–	–	–	–	–	–
CO/N=C(\C(=O)N[C@@H]1C(=O)N2C(C(=O)O)=C(COC(N)=O)CS[C@H]12)c1ccco1 [CEFUROXIME]	–	–	–	–	–	–	–	–	–	≤ 0.015	≤ 0.015	–	5.5	83.8	94.5	≤ 0.015	1 (≈ 2.36 µM)	1.3	≤ 0.015	1 (≈ 2.36 µM)	Activity [10]: 91.4%; Activity [15]: 99.3%; Activity [17]: 99.3%; MIC50 [18]: 0.5 µg/mL (≈ 1.18 µM); MIC90 [18]: 1 µg/mL (≈ 2.36 µM); Activity [20]: 0.1%; Activity [21]: 94.5%
CC1(C)S[C@@H]2[C@H](NC(=O)Cc3ccccc3)C(=O)N2[C@H]1C(=O)O [PENICILLIN G]	100	–	–	–	–	–	–	–	–	≤ 0.015	≤ 0.015	0	0	99.8	77.1	≤ 0.015	0.5 (≈ 1.5 µM)	0.9	≤ 0.015	0.5 (≈ 1.5 µM)	–
CC[C@H]1OC(=O)[C@H](C)[C@@H](O[C@H]2C[C@@](C)(OC)[C@@H](O)[C@H](C)O2)[C@H](C)[C@@H](O[C@@H]2O[C@H](C)C[C@H](N(C)C)[C@H]2O)[C@](C)(O)C[C@@H](C)C(=O)[C@H](C)[C@@H](O)[C@]1(C)O [ERYTHROMYCIN]	80.6	78.9	≤ 0.015	≥ 128	–	32.5	–	1 (≈ 1.36 µM)	4 (≈ 5.45 µM)	≤ 0.015	2 (≈ 2.73 µM)	19	–	–	–	–	–	–	–	–	Activity [22]: 78.9%; Activity [23]: 21.1%
CC[C@H]1OC(=O)[C@H](C)[C@@H](O[C@H]2C[C@@](C)(OC)[C@@H](O)[C@H](C)O2)[C@H](C)[C@@H](O[C@@H]2O[C@H](C)C[C@H](N(C)C)[C@H]2O)[C@](C)(OC)C[C@@H](C)C(=O)[C@H](C)[C@@H](O)[C@]1(C)O [CLARITHROMYCIN]	80.9	78.2	≤ 0.015	≥ 128	0	5.1	99.3	2 (≈ 2.67 µM)	4 (≈ 5.35 µM)	≤ 0.015	2 (≈ 2.67 µM)	16.5	–	–	–	–	–	–	–	–	Activity [22]: 78.2%; Activity [23]: 20.9%
